Data set [1] concerns MC65. Briefly: (§1) Neuroprotective activity against tetracycline deficiency-mediated cell viability loss in human MC65 cells at 1 uM after 72 hrs by MTT assay relative to control. It counts as functional. A digest of the protocol:
(§2)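 MC65 cells washed twice in PBS, seeded in Opti-MEM at 4×10^4 cells/well, treated at 37 °C under +TC or −TC for 72 h. MTT (5 mg/mL in PBS) added for 4 h, formazan dissolved in DMSO, A570 read. Viability expressed as percent of +TC control; EC50 from concentration series, SEM.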
(In general: Tetrazolium assays rely on reduction of a dye to a coloured formazan, in cell work by metabolically active cells.)

Data set [2] can be described thus: Neuroprotective activity against tetracycline deficiency-mediated cell viability loss in human MC65 cells after 72 hrs by MTT assay. It counts as functional, cell-based. The settings on record: MC65, 72 h. In outline: as §2
Data set [3] can be described thus: as §1. Type of data set: functional. In outline:
as §2

Data set [4] can be described thus: Metal chelating activity assessed as compound-Fe2+ complex formation at 50 uM after 10 mins by UV-vis spectra analysis. Type of data set: physicochemical. In outline:
(§3)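 Compound (50 μM) mixed with CuSO4, FeCl2 or ZnCl2 (50 μM) in deionized water, kept 10 min at room temperature, then UV absorption spectrum recorded from 200 to 600 nm.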

Data set [5] addresses Amyloid-beta precursor protein (Homo sapiens) (UniProt P05067). The data set is described as follows: Binding affinity to amyloid beta in human MC65 cells assessed as inhibition of tetracycline deficiency-induced amyloid beta oligomerization after 48 hrs by Western blot analysis. It counts as cell-based. A digest of the protocol: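 MC65 cells in Opti-MEM (2×10^6 cells/well) treated at 37 °C under +TC or −TC for 48 h, then lysed by sonication in Tricine buffer. Supernatant protein (20.0 μg, Bradford-quantified) run on Tris-Tricine SDS-PAGE and blotted to PVDF. Probed with 6E10 overnight at 4 °C, HRP secondary, chemiluminescence; α-tubulin loading control. Total oligomers quantified, n=6, SEM.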
On the technique in general: A western blot detects proteins with antibodies after separation by electrophoresis.

For data set [6] the target is unchanged. Briefly: Inhibition of amyloid beta42 (unknown origin) aggregation after 48 hrs by ThT assay. A digest of the protocol:
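Aβ42 (25 μM in PBS pH 7.4, 9 μL) mixed with 1 μL of compound in DMSO (0.01–100 μM solutions), triplicates with solvent control, incubated dark at room temperature 48 h. Then 5 μM ThT in 50 mM glycine pH 8.0 added; fluorescence read at ex 446/em 490 nm, with no-ThT background subtracted.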

The nature of data set [7]: Metal chelating activity assessed as compound-Zn2+ complex formation at 50 uM after 10 mins by UV-vis spectra analysis. Type of data set: physicochemical. A digest of the protocol:
as §3

Data set [8] deals with MC65. Briefly: Antioxidant activity in human MC65 cells assessed as decrease in tetracycline deficiency-mediated reactive oxygen species formation at 0.1 uM after 48 hrs by DCFH-DA probe-based flow cytometric analysis. It counts as functional, cell-based. In outline: (§4)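 MC65 cells washed in PBS, resuspended in Opti-MEM, seeded at 2×10^6 cells/well, treated at 37 °C with or without TC (1 μg/mL in culture medium) for 48 h. Harvested cells washed in cold PBS, loaded with 25 μM DCFH-DA in PBS for 1 h in the dark, and analysed by flow cytometry. Fluorescence expressed as percent of control.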
In general terms: Flow cytometry measures light scatter and fluorescence of single cells or particles in a stream.

A short description of data set [9]: Metal chelating activity assessed as compound-Cu2+ complex formation at 50 uM after 10 mins by UV-vis spectra analysis. Type of data set: physicochemical. In outline: as §3
Data set [10] has as its system MC65. Briefly: Effect on tetracycline deficiency-induced total amyloid beta42 level in human MC65 cells at 0.1 to 1 uM after 48 hrs by ELISA. It counts as functional, cell-based. A digest of the protocol:
(§5)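 MC65 cells in Opti-MEM (4×10^4 cells/well) treated at 37 °C under +TC or −TC for 48 h. Conditioned medium captured on BNT77-coated plates overnight at 4 °C, detected with HRP-BA27 (Aβ40) or HRP-BC05 (Aβ42) for 1 h at room temperature, TMB 30 min, A450. Values in pM from Aβ standard calibration curves.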

Data set [11] deals with MC65. The data set is described as follows: Effect on tetracycline deficiency-induced total amyloid beta40 level in human MC65 cells at 0.1 to 1 uM after 48 hrs by ELISA. Type of data set: functional, cell-based. A digest of the protocol:
as §5

Data set [12] relates to MC65. The data set is described as follows: Antioxidant activity in human MC65 cells assessed as decrease in tetracycline deficiency-mediated reactive oxygen species formation at 0.3 uM after 48 hrs by DCFH-DA probe-based flow cytometric analysis. It counts as functional, cell-based. In outline: as §4

Active and inactive are the calls of the source. The calls are words filed in the database; no cut-off is given here. A value given as a limit tells only on which side of the number the result lay.

This note sets out measurements from ChEMBL document CHEMBL3632502, “Bivalent ligands incorporating curcumin and diosgenin as multifunctional compounds against Alzheimer's disease” (Bioorg Med Chem, 2015).

Chain of Amyloid-beta precursor protein (Homo sapiens) (P05067 whole entry): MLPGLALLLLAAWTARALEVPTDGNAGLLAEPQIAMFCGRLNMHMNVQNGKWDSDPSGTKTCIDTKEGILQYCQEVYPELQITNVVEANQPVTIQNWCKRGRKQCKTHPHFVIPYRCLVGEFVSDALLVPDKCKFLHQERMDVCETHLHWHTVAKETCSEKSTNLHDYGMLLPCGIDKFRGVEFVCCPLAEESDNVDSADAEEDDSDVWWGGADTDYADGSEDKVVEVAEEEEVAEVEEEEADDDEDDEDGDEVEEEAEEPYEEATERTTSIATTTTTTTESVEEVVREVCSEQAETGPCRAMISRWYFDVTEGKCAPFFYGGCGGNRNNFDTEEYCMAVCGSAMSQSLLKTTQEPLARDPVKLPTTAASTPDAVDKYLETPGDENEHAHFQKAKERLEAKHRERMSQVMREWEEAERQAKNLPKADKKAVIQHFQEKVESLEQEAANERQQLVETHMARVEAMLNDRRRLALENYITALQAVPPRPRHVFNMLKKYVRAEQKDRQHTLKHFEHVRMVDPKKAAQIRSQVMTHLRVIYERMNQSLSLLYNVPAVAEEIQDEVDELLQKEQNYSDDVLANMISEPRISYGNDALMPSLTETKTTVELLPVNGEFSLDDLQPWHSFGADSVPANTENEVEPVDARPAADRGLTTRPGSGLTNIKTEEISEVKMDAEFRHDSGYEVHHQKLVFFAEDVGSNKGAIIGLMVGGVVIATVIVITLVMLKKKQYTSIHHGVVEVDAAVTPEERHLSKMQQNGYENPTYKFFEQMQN

As to `C[C@@H]1CC[C@@]2(OC1)O[C@H]1C[C@H]3[C@@H]4CC=C5C[C@@H](O)CC[C@]5(C)[C@H]4CC[C@]3(C)[C@H]1[C@@H]2C`, the result with MC65 [1] was inactive.

Take `COc1cc(/C=C/C(=O)/C(Cc2cn(CCCCCCCC(=O)NCCOCCOCCOCC(=O)O[C@H]3CC[C@@]4(C)C(=CC[C@H]5[C@@H]6C[C@@H]7O[C@]8(CC[C@@H](C)CO8)[C@@H](C)[C@@H]7[C@@]6(C)CC[C@@H]54)C3)nn2)=C(O)/C=C/c2ccc(O)c(OC)c2)ccc1O`: in [2], the EC50 (as a rule, the concentration that produces a half-maximal response) is 1040 nM. The Activity result in [3] is given as “>=80%”.

In [2], `COc1cc(/C=C/C(=O)/C(Cc2cn(CCOCCOCCNC(=O)CCC(=O)O[C@H]3CC[C@@]4(C)C(=CC[C@H]5[C@@H]6C[C@@H]7O[C@]8(CC[C@@H](C)CO8)[C@@H](C)[C@@H]7[C@@]6(C)CC[C@@H]54)C3)nn2)=C(O)/C=C/c2ccc(O)c(OC)c2)ccc1O` registered an EC50 of 112 nM. Moreover, the Activity result in [4] is “Not Active”; in data set [7], “Not Active”; in data set [9], “Not Active”; in data set [3] it was “>=80%”. Besides, the inhibition entry in data set [5] and in data set [6] was “Dose-dependent effect” throughout. Besides, the outcome in the data set with MC65 [8] was Active. Further, the result in the data set on MC65 [10] and in the data set with MC65 [11] was inactive.

Regarding `CCCCCC(=O)O[C@H]1CC[C@@]2(C)C(=CC[C@@H]3[C@@H]4C[C@@H]5O[C@]6(CC[C@@H](C)CO6)[C@@H](C)[C@@H]5[C@@]4(C)CC[C@@H]32)C1`, the result with MC65 [1] was inactive.

`COc1cc(/C=C/C(=O)/C(Cc2cn(CCCCCCCCCC(=O)NCCOCCOCCOCC(=O)O[C@H]3CC[C@@]4(C)C(=CC[C@H]5[C@@H]6C[C@@H]7O[C@]8(CC[C@@H](C)CO8)[C@@H](C)[C@@H]7[C@@]6(C)CC[C@@H]54)C3)nn2)=C(O)/C=C/c2ccc(O)c(OC)c2)ccc1O` returned an EC50 in data set [2] of 309 nM. In other words, the sub-micromolar range.

Take `COc1cc(/C=C/C(=O)/C(Cc2cn(CCCCCC(=O)NCCOCCOCCOCC(=O)O[C@H]3CC[C@@]4(C)C(=CC[C@H]5[C@@H]6C[C@@H]7O[C@]8(CC[C@@H](C)CO8)[C@@H](C)[C@@H]7[C@@]6(C)CC[C@@H]54)C3)nn2)=C(O)/C=C/c2ccc(O)c(OC)c2)ccc1O`: the EC50 in [2] came out at 381 nM. Besides, the Activity result in data set [3] is on record as “>=80%”.

As to `COc1cc(/C=C/C(=O)/C(Cc2cn(CCCCCCCCCCCC(=O)NCCOCCOCCOCC(=O)O[C@H]3CC[C@@]4(C)C(=CC[C@H]5[C@@H]6C[C@@H]7O[C@]8(CC[C@@H](C)CO8)[C@@H](C)[C@@H]7[C@@]6(C)CC[C@@H]54)C3)nn2)=C(O)/C=C/c2ccc(O)c(OC)c2)ccc1O`, in data set [2], the concentration giving a half-maximal response (EC50) worked out at 4620 nM.

For `COc1cc(/C=C/C(=O)/C(Cc2cn(CCCCC(=O)NCCOCCOCCOCC(=O)O[C@H]3CC[C@@]4(C)C(=CC[C@H]5[C@@H]6C[C@@H]7O[C@]8(CC[C@@H](C)CO8)[C@@H](C)[C@@H]7[C@@]6(C)CC[C@@H]54)C3)nn2)=C(O)/C=C/c2ccc(O)c(OC)c2)ccc1O`, in data set [2], the EC50 worked out at 232 nM. Further, the Activity entry in data set [4] was “Not Active”; in [7], “Not Active”; in data set [9], “Not Active”; in data set [3], “>=80%”. The inhibition entry in data set [5] and in [6] was “Dose-dependent effect” throughout. In the data set with MC65 [12], the result was Active. The outcome in the data set on MC65 [10] and in the data set on MC65 [11] was inactive.

Take `COc1cc(/C=C/C(=O)CC(=O)/C=C/c2ccc(O)c(OC)c2)ccc1O`: the outcome in the data set on MC65 [1] was inactive.

Regarding `COC(=O)CCC(=O)NCCOCCOCCn1cc(C/C(C(=O)/C=C/c2ccc(O)c(OC)c2)=C(O)\C=C\c2ccc(O)c(OC)c2)nn1`, in the data set on MC65 [1], the result was inactive.

As for `CC(C)Cc1cn(CCOCCOCCNC(=O)CCC(=O)O[C@H]2CC[C@@]3(C)C(=CC[C@H]4[C@@H]5C[C@@H]6O[C@]7(CC[C@@H](C)CO7)[C@@H](C)[C@@H]6[C@@]5(C)CC[C@@H]43)C2)nn1`, in the data set with MC65 [1], the outcome was inactive.
